One data set relates to BTK. The settings on record: cited from earlier work.
The conditions of data set [1]: dose range of 75–250 mg; dose‐proportional; cited from earlier work.
A short description of another data set: Study 1. In kind it is in vivo. The conditions noted are these: human, plasma, oral, 100 mg. In short, it runs like this:
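Healthy subjects, four-sequence crossover: 100 mg tablet or capsule fasted (>10 h). Period 3: tablet 30 min after high-fat meal (800–1000 calories), or fasted 2 h after 20 mg PPI following PPI 20 mg BID days −3 to −1. Plasma sampled predose to 24 h. Parent and metabolite by LC-MS/MS (1–1000, 5–5000 ng/mL). t½ noncompartmental (linear up log down).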

For data set [2] the following is noted: high permeability, low solubility; reduced solubility at higher pH; cited from earlier work.
The next data set has as its system CYP3A. The settings on record: has been reported; ref not given; cited from earlier work.
The next data set concerns gastric pH. The conditions noted are these: cited from earlier work.

This is an account of results in publication PMC9804870 (Clinical Pharmacology in Drug Development, 2022).

Usually half-life stands for the time in which the quantity being followed falls by half. A lower half-life goes with rapid decline.

Regarding `CC#CC(=O)NCCCC(=O)c1nc(-c2ccc(C(=O)Nc3ccccn3)cc2)c2c(N)nccn12` [ACP‐5862], the “Potency with respect to BTK inhibition, less than acalabrutinib” value with BTK is recorded as 50%.
Regarding `CC#CC(=O)N1CCC[C@H]1c1nc(-c2ccc(C(=O)Nc3ccccn3)cc2)c2c(N)nccn12` [Acalabrutinib], in data set [1], the “Dose linearity of pharmacokinetics” value was “linear pharmacokinetics”. The compound also yielded a half-life in the data set “Study 1” of 2 to 3 h. Moreover, in data set [2], the “Biopharmaceutical Classification System class” value is listed as “class II”.
Take `COCCCOc1ccnc(C[S+]([O-])c2nc3ccccc3[nH]2)c1C` (stereo not shown) [Rabeprazole]: in the data set on CYP3A, the “CYP3A inhibition in vitro” value is on record as “weak inhibitor”. Also, in the data set on gastric pH, the “Time needed to achieve maximum suppression of gastric pH” value is listed as 3 days.
Turning to `COc1ccc2[nH]c([S+]([O-])Cc3ncc(C)c(OC)c3C)nc2c1` (stereo not shown) [omeprazole], the “Time needed to achieve maximum suppression of gastric pH” value in the data set on gastric pH is 5 days.
